# Only some compounds are listed: those with a hit (about 3.1% of all), similar ones and a draw of the others.
# KCNK3 block: human KCNK3 channel inhibition, primary screen. O14649. CHO-KCNK3 thallium flux, FluxOR fluorescence; active compounds read low. B-score at 10 µM. 340,000 tested, 0.84% active. AID 602410;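 active means B-score under library mean minus 4 SD, starting fluorescence ratio at most library mean plus 5 SD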;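 further: more negative B-score means stronger inhibition of thallium flux through KCNK3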
# Target sequence (O14649 whole entry, looked up): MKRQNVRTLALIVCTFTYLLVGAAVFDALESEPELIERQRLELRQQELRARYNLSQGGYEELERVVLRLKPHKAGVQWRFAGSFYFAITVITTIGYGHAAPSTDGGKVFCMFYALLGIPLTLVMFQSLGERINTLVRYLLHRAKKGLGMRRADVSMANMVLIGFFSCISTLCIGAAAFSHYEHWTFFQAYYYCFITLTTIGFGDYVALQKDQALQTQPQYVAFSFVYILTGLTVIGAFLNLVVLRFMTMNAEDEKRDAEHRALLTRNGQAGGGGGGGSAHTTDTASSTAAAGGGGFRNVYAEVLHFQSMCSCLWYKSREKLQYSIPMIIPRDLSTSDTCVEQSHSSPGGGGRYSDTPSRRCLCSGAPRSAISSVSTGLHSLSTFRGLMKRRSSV
# KCNQ1 block: inhibitors of human KCNQ1 potassium channel; CHO-K1 KCNQ1, FluxOR thallium flux fluorescence; active compounds read high; B-score at 10 µM; 310,000 tested, 1.3% active; AID 2642;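 active means compounds whose thallium flux B-score, printed positive for inhibition, exceeds three library SD while starting fluorescence stays within three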;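 further: channel opened by potassium depolarization with thallium stimulus after 20 min compound exposure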
# KCNK9 inh: blocks the human KCNK9 two-pore domain potassium channel. Q9NPC2. HEK293 KCNK9, FluxOR thallium flux fluorescence; active compounds read low. B-score at 10 µM. 310,000 tested, 1.2% active. AID 488922;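 active means ratio B-score over 3 SD below the library mean, with starting fluorescence within 5 SD of its mean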;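 further: negative B-score means less thallium flux so channel inhibition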
# hERG rescue: shields human hERG channel from block by proarrhythmic agents | Q12809 | CHO-hERG, FluxOR thallium flux, dofetilide IC70 present | activation (rescue from dofetilide block), less the hit threshold, % at 10 µM | 310,000 tested, 0.51% active;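 active means activation above the mean of controls blocked by dofetilide plus 5 SD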;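 further: thallium influx through hERG after potassium depolarization seen as dye fluorescence rise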
# KCNQ1 act: potentiators or activators of human KCNQ1 potassium channel | P51787 | CHO-K1 KCNQ1, thallium flux FluxOR fluorescence; active compounds read high | B-score at 10 µM | 310,000 tested, 0.35% active;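 active means fluorescence ratio B-score, a plate-corrected score, at least three library SD, with initial intensity B-score within 5 SD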
#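 Schedule – 37 °C overnight plating, 90-min dark dye load, 20-min compound pretreatment · System – stable KCNQ1 CHO-K1 line · Probe or stimulus – thallium- and potassium-containing depolarizing buffer · Measured by – kinetic FluxOR fluorescence, 10 s baseline plus 110 s post-stimulus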
# Starred values were filed as active, the others as inactive; i = inactive; x = no result given.
SMILES,KCNK3 block,KCNQ1 block,KCNK9 inh,hERG rescue,KCNQ1 act
Cc1ccc(C(=O)c2cc(C)sc2NC(=O)CN2CCN(C(=O)c3ccco3)CC2)cc1,i,9*,i,-20,i
Cc1nn(CC(=O)Nc2ccc3c(c2)OCCO3)c(C)c1[N+](=O)[O-],i,x,x,x,x
CCCCn1c(N)c(N(CCOC)C(=O)CN2C(=O)NC3(CC(C)CC(C)(C)C3)C2=O)c(=O)[nH]c1=O (stereo unspecified),i,x,x,x,x
Cc1ccc(C)c(S(=O)(=O)NCCOC(=O)Nc2sc(=S)n(C)c2C)c1,i,i,i,-4,i
CCCCOC(=O)c1ccc(NC(=O)/C=C/c2cccs2)cc1,i,13*,i,-14,i
Cc1cc(C)c(Nc2ncccc2C(=O)O)c(C)c1,i,i,i,5.8*,i
Cc1nc(Sc2nnnn2C)c2c3c(sc2n1)CCC3,i,x,x,x,x
CCOC(=O)c1sc(NC(=O)Nc2ccccc2)cc1C,i,6*,i,-18,i
c1ccc(COc2ccc(CNCc3cccnc3)cc2)cc1,i,i,i,-8,i
COCCN(CCOC)c1nc(S(=O)(=O)c2ccc(C)cc2)c(Cl)s1,i,i,-7.8*,-5,i
Nc1nccnc1C(=O)OCC(=O)NCCc1ccc(Cl)cc1,i,x,x,x,x
C/C(=N\NC(=O)c1cc(C)nc2ccccc12)c1ccco1,i,i,i,-14,i
O=C(NC(=S)Nc1cc([N+](=O)[O-])ccc1O)c1ccc2c(c1)OCO2,i,6*,i,-12,i
O=C(CN1C(=O)NC2(CCCC2)C1=O)NCCc1ccc(Cl)cc1Cl,i,x,x,x,x
CC1Cc2ccccc2N1S(=O)(=O)c1cnc(Cl)c(Cl)c1 (stereo unspecified),i,i,i,-11,i
CCN(CC)c1ccc(NC(=S)NC(=O)c2ccco2)cc1,i,i,i,53*,35*
Cn1nc([N+](=O)[O-])c(C(C#N)c2ccccn2)c(Cl)c1=O (stereo unspecified),i,i,i,-8,i
O=S(=O)(c1ccc2ccccc2c1)N1CCN(S(=O)(=O)c2c(F)cccc2F)CC1,i,x,x,x,x
CS(=O)(=O)C1=NN2C(=N)/C(=C\c3ccc(OC(=O)c4ccco4)cc3)C(=O)N=C2S1,i,i,i,-10,i
COC(=O)c1ccccc1NC(=S)NC(=O)c1ccc2c(c1)OCO2,i,i,i,-8,i
Cc1ccc(/C=C2\SC(=S)N(NS(=O)(=O)c3ccc(C)cc3)C2=O)cc1,i,i,i,-5,27*
CC(C)c1nc(SCC(=O)Nc2ccc([N+](=O)[O-])cc2Br)n[nH]1,i,i,i,8.6*,i
COc1cc(CNC(C)(C)CO)cc(Br)c1OCc1ccc(Cl)cc1Cl,i,i,-6.6*,-27,i
Cc1nn(C)cc1CN(C)Cc1c(C(=O)N(C)Cc2ccccc2)nc2ccccn12,i,i,i,6.5*,i
C=CCNc1nc(Nc2ccc([N+](=O)[O-])cc2)nc(N2CCCC2)n1,i,8*,i,-20,i
SMILES,KCNK3 block,KCNQ1 block,KCNK9 inh,hERG rescue,KCNQ1 act
O=C(CSc1c(Cl)cccc1Cl)N1CCC(c2nc3ccccc3s2)CC1,i,i,i,-6,i
NC(=S)Nc1ccc(S(=O)(=O)c2ccc(NC(N)=S)cc2)cc1,i,i,i,-7,i
CN1/C(=C\C(=S)NC(=O)c2ccccc2Cl)C(C)(C)c2ccccc21,i,i,i,-6,i
CCN(CC(=O)Nc1ccc(NC(C)=O)cc1)C(=O)c1ccc(COc2ccc(C(C)(C)C)cc2)cc1,i,x,x,x,x
O=C(Nn1c(O)c(C=C2N=c3ccccc3=N2)sc1=S)c1cccc(Cl)c1,i,i,i,12*,i
Cc1cc(C)nc(Sc2c(C)n[nH]c2C)n1,i,i,i,5.1*,i
CCOCC(=O)Nc1ccc2c(c1)N(S(=O)(=O)c1cccs1)CCC2,i,i,i,-13,i
O=C1C=CC(=O)N1CCNc1ncc(C(F)(F)F)cc1Cl,i,i,i,-20,18*
CCN1CCN(CCCNC(=O)c2ccc(/C=C3/Sc4ccccc4N(Cc4ccccc4F)C3=O)cc2)CC1,i,7*,-6.7*,-34,i
COc1ccc(-c2cc(C(=O)OC(C)C(=O)Nc3c(C)n(C)n(-c4ccccc4)c3=O)c3ccccc3n2)cc1 (stereo unspecified),i,i,i,-17,i
CCS(=O)(=O)Nc1cccc(-c2cn3c(n2)SCC3)c1,i,i,i,-8,i
COc1cc(C)c(C(C)C)cc1S(=O)(=O)NC1CC(C)(C)NC(C)(C)C1,i,i,i,5.7*,i
Cc1cc(Br)cc2c1NC(=O)C2(c1c(C)n(C)n(-c2ccccc2)c1=O)c1c(C)n(C)n(-c2ccccc2)c1=O,i,i,i,-15,i
CC(C)(C)c1ccc(C(=O)NC(=S)Nc2nc3c(s2)CCCC3)cc1,i,i,i,28*,33*
CC(C)(C)C1(O)CC(C(F)(F)F)=NN1C(=O)Cc1ccc([N+](=O)[O-])cc1 (stereo unspecified),i,i,i,-2,12*
CNC(=O)COC(=O)c1ccccc1C(=O)c1ccc(Cl)c([N+](=O)[O-])c1,i,6*,i,-35,i
CC(C)C(=O)Nc1c(-c2ccccc2F)c(=O)c2ccccc2n1C,i,i,i,16*,15*
Cc1cc(/C=C2/SC(=S)N(c3cccc(C(F)(F)F)c3)C2=O)c(C)n1-c1cccnc1,i,6*,i,-4,i
CCC(=O)NCCc1nc2cc(NC(=O)c3cccc([N+](=O)[O-])c3)ccc2n1C,i,i,i,-6,i
COc1cccc(C(=O)Nc2cc(C)c3c(=O)oc4ccccc4c3n2)c1,-10*,i,-11*,-7,i
Cc1c(C(=O)Nc2ccc(F)c(F)c2)oc2ccc(S(=O)(=O)N3CCCCC3)cc12,-10*,i,i,-4,i
CC1=C(C#N)C(=O)N(C2CCS(=O)(=O)C2)C(=O)/C1=C\c1ccc(C)o1 (stereo unspecified),x,7*,-6.9*,-20,i
COCCOc1cc(NC(=O)c2cccc(OC)c2)c(Cl)cc1Cl,i,i,i,-5,i
CC1CC(C)CN(C(=O)CN2C(=O)NC3(CCCCCCC3)C2=O)C1 (stereo unspecified),i,x,x,x,x

# Bioassay records as filed in PubChem.
